Experimental findings from ChEMBL document CHEMBL3414477, “Synthesis, biological investigation and molecular docking study of N-malonyl-1,2-dihydroisoquinoline derivatives as brain specific and shelf-stable MAO inhibitors” (Eur J Med Chem, 2015) are described below.

The target of data set [1] is T1, Amine oxidase [flavin-containing] B (Bos taurus, UniProt P56560).
T1 sequence (P56560 whole entry): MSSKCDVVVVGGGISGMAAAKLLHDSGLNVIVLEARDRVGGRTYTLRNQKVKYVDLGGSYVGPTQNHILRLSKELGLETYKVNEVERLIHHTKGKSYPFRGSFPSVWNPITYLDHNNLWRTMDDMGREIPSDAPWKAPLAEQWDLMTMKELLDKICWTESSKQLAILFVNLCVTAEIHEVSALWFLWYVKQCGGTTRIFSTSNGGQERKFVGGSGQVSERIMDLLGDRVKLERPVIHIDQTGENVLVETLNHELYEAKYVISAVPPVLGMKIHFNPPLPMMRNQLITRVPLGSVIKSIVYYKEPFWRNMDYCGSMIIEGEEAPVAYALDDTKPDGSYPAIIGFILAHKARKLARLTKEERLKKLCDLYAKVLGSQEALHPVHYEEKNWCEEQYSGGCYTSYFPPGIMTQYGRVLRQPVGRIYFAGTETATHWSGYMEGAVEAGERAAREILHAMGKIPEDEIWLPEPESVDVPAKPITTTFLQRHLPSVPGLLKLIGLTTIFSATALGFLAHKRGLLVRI
In words: Inhibition of bovine brain mitochondria MAO-B by spectrofluorimetry.

The target of data set [2] is T2, Amine oxidase [flavin-containing] A (Bos taurus, UniProt P21398).
T2 sequence (P21398 whole entry): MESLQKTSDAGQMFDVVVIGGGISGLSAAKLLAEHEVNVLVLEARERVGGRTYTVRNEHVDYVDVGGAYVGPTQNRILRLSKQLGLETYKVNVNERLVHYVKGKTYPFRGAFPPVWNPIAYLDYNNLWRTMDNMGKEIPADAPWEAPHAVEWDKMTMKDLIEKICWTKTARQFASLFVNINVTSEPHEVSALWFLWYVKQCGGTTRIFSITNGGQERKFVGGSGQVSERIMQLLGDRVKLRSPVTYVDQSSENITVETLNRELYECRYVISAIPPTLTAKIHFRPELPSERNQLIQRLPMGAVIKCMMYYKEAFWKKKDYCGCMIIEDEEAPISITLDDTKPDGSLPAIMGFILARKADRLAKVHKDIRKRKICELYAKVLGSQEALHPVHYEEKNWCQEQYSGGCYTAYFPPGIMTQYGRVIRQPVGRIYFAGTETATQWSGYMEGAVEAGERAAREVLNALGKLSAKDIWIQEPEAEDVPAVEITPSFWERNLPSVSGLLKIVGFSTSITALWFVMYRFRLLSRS
In words: Inhibition of bovine brain mitochondria MAO-A by spectrofluorimetry.

The next data set is filed under the species Bos taurus. As to the kind of experiment: Selectivity index, ratio of IC50 for bovine brain mitochondria MAO-B to IC50 for bovine brain mitochondria MAO-A. In outline: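 Bovine brain mitochondria (6 mg/mL suspension) in 0.25 M phosphate buffer, pH 7.4, were used with 0.1 mM clorgyline or L-deprenyl to isolate MAO-A or MAO-B. Compounds at five concentrations in propylene glycol were preincubated for 20 min, then 2.5 mM kynuramine was added for 60 min at 37 °C. The reaction was stopped with perchloric acid, made alkaline with NaOH and read fluorimetrically in duplicate. IC50 was reported, and SI = MAO-B IC50 / MAO-A IC50.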

Data set [3] concerns Brain. As to the kind of experiment: Drug distribution in Sprague-Dawley rat brain measured per gram at 20 mg/kg, iv. Format: ADME, organism-based. Details: dose 20 mg/kg, route intravenous. The conditions noted are these: in vivo. An outline of the steps: (§1)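 Female Sprague Dawley rats (65–70 g, 3 per group) were anesthetized with urethane and given 20 mg/kg in DMSO (25 mg/mL) via the external jugular vein. At 5, 15, 30, 45, 60 and 75 min, eyeball blood was taken into acetonitrile. Brains were removed, washed, homogenized in water plus 5% DMSO/acetonitrile and centrifuged at 4000 rpm for 10 min. Supernatants were analysed by HPLC, with DMSO-injected controls.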

Data set [4] in a line: Shelf-life stability of the compound in phosphate buffer at pH 7.4 assessed as apparent pseudo first order rate constant of disappearance by reverse-phase HPLC analysis. Format: physicochemical. In outline:
(§2)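 1 mL of freshly prepared 2 × 10^-4 M methanolic solution (stock) was added to 5 mL of 0.2 M phosphate buffer, pH 5.8 or 7.4, at about 37 °C. Tubes were kept in the dark for 3 days and sampled at 5, 180, 1880 and 2440 min for reverse-phase HPLC. The rate constant came from linear regression of ln peak area against time, and t1/2 was derived from it.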

Data set [5] can be described thus: Shelf-life stability of the compound in phosphate buffer at pH 7.4 assessed as half life by reverse-phase HPLC analysis. Format: physicochemical. An outline of the steps: as §2
Data set [6] is described as follows: Shelf-life stability of the compound in phosphate buffer at pH 5.8 assessed as apparent pseudo first order rate constant of disappearance by reverse-phase HPLC analysis. Format: physicochemical. An outline of the steps:
as §2

Data set [7] deals with Brain. As to the kind of experiment: Drug metabolism in Sprague-Dawley rat brain assessed as 2-(isoquinolinium-2-yl)-3-oxo-3-(phenethylamino)propanoate at 20 mg/kg, iv. Format: ADME, organism-based. Further details: dose 20 mg/kg, route intravenous. The conditions noted are these: in vivo. An outline of the steps: as §1
Data set [8] can be described thus: Stability of the compound in 20% rabbit brain homogenate assessed as half life by reverse-phase HPLC analysis. Format: ADME, tissue-based, Oryctolagus cuniculus. An outline of the steps: (§3)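 Rabbit brains were homogenized in 4 volumes of ice-cold isotonic 0.2 M phosphate buffer, pH 7.4, giving a 20% homogenate that was equilibrated at 37 °C. Methanolic compound solution (2 × 10^-4 M stock) was added and the mix held at 37 °C. Samples were taken at 5, 60, 120, 180 and 240 min, quenched in ice-cold methanol, frozen, centrifuged and run on HPLC. The pseudo first order rate came from ln peak area versus time (n = 5), and t1/2 was derived.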

Data set [9] can be described thus: Chemical stability of the compound in 30% aqueous hydrogen peroxide assessed as half life by reverse-phase HPLC analysis. Format: physicochemical. An outline of the steps:
(§4)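 Reagents were 10% methanolic silver nitrate or 30% aqueous hydrogen peroxide. The compound and its metabolites were measured by a validated reverse-phase HPLC method. Pseudo first order disappearance was fitted by linear regression of ln peak area against time, and t1/2 was derived from the rate constant.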

The nature of data set [10]: Chemical stability of the compound in 30% aqueous hydrogen peroxide assessed as apparent pseudo first order rate constant of disappearance by reverse-phase HPLC analysis. Format: physicochemical. The conditions noted are these: buffer. In outline: as §4
For a further data set, the system named is Plasma. In words: Stability of the compound in 80% mouse plasma assessed as apparent pseudo first order rate constant of disappearance by reverse-phase HPLC analysis. Format: ADME, cell-free. An outline of the steps: (§5)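 Heparinized mouse blood was spun at 4000 rpm for 20 min, and the plasma was diluted to 80% with 0.2 M phosphate buffer, pH 7.4, then prewarmed at 37 °C. Methanolic compound solution (2 × 10^-4 M stock) was added and the mix held at 37 °C. Samples were taken at 5–240 min, quenched in ice-cold methanol, frozen, centrifuged and run on HPLC. Rate came from ln peak area versus time (n = 5), and t1/2 was derived.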

Data set [11] is described as follows: Shelf-life stability of the compound in phosphate buffer at pH 5.8 assessed as half life by reverse-phase HPLC analysis. Format: physicochemical. In outline: as §2
The test system of the next data set is Blood. In words: Drug metabolism in Sprague-Dawley rat blood assessed as 2-(isoquinolinium-2-yl)-3-oxo-3-(phenethylamino)propanoate measured during first 15 mins at 20 mg/kg, iv. Details: dose 20 mg/kg, route intravenous. Format: ADME, organism-based. Particulars: in vivo, 0.25 h. An outline of the steps: as §1
Data set [12] in a line: Chemical stability of the compound in 10% methanolic silver nitrate assessed as half life by reverse-phase HPLC analysis. Format: physicochemical. In outline:
as §4

Data set [13] in a line: Chemical stability of the compound in 10% methanolic silver nitrate assessed as apparent pseudo first order rate constant of disappearance by reverse-phase HPLC analysis. Format: physicochemical. In outline:
as §4

For data set [14], the system named is Brain. In words: Stability of the compound in 20% rabbit brain homogenate assessed as apparent pseudo first order rate constant of disappearance by reverse-phase HPLC analysis. Format: ADME, tissue-based, Oryctolagus cuniculus. An outline of the steps:
as §3

Data set [15] is described as follows: Stability of the compound in 80% mouse plasma assessed as half life by reverse-phase HPLC analysis. Format: ADME, cell-free. In outline: as §5
Data set [16] relates to Brain. In words: Drug metabolism in Sprague-Dawley rat brain assessed as 2-(isoquinolin-2(1H)-yl)-3-oxo-3-(phenethylamino)propanoate at 20 mg/kg, iv. Format: ADME, organism-based. Details: dose 20 mg/kg, route intravenous. The conditions noted are these: in vivo. An outline of the steps: as §1

For `CCOC(=O)C(C(=O)N/N=C/c1ccc([N+](=O)[O-])cc1)[n+]1ccc2ccccc2c1` (stereo unspecified), the IC50 (commonly the concentration needed to halve the response being measured) in [1] is 7400 µM; in data set [2], 0.0038 µM. The Selectivity Index in the data set listed under Bos taurus worked out at 1.94e+06.

Take `CCOC(=O)C(C(=O)NCCc1ccccc1)N1C=Cc2ccccc2C1` (stereo unspecified): the Drug uptake with Brain [3] amounted to 145.1 µg/g. The K in data set [4] was determined as 0.00114 min⁻¹; in data set [6], 0.000561 min⁻¹; in data set [10] it was 0.0181 min⁻¹; with Plasma, 6.81 ×10⁻³ /min; in [13], 0.0217 min⁻¹; with Brain [14], 3.82 ×10⁻³ /min. Also, the half-life – broadly, how long it takes for the measured level to halve – in data set [5] was 10.1 h; in [8] it was 3.02 h; in [9], 0.637 h; in data set [11] it was 20.6 h; in data set [12], 0.532 h; in [15] it was 1.7 h. In addition, the Drug metabolism result in the data set on Brain [7], in the data set with Blood and in the data set with Brain [16] was “metabolite_detected” each time.

Take `N/N=C/c1ccc(Cl)cc1`: the IC50 in data set [1] worked out at 7400 µM; in [2], 0.0039 µM. For the same compound, the Selectivity Index in the data set filed under Bos taurus was 1.89e+06.

As for `N/N=C/c1ccc([N+](=O)[O-])cc1`, the values for the IC50 in data set [1] and in data set [2] were 380 µM and 0.049 µM, respectively. Also, the Selectivity Index in the data set listed under Bos taurus was 9500.

Take `CCOC(=O)C(C(=O)N/N=C/c1ccc(Cl)cc1)[n+]1ccc2ccccc2c1` (stereo unspecified): the IC50 amounted to 360 µM in data set [1] and 0.066 µM in data set [2]. Moreover, the Selectivity Index in the data set filed under Bos taurus was determined as 5400.

Consider `CCOC(=O)C(C(=O)NCCc1ccccc1)[n+]1ccc2ccccc2c1` (stereo unspecified), for which the concentration for half-maximal inhibition (IC50) came out at 77 µM in data set [1] and 0.0062 µM in data set [2]. For the same compound, in the data set listed under Bos taurus, the Selectivity Index came out at 12400.
